Compound activity: PubChem, several laboratories
FLuc act counter: affects firefly luciferase, flagging false hits in luciferase stimulation screens | P08659 | AID 1027 | activation factor at 10 µM | 200,000 tested, under 10 active | ATPlite luciferase biochemical, luminescence, 10 min; 0 = ATP-free wells, 1 = DMSO control;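 active = luciferase activation factor, scaled between plate controls, of at least 2 with compound at 10 µM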
Target sequence (P08659 whole entry, looked up): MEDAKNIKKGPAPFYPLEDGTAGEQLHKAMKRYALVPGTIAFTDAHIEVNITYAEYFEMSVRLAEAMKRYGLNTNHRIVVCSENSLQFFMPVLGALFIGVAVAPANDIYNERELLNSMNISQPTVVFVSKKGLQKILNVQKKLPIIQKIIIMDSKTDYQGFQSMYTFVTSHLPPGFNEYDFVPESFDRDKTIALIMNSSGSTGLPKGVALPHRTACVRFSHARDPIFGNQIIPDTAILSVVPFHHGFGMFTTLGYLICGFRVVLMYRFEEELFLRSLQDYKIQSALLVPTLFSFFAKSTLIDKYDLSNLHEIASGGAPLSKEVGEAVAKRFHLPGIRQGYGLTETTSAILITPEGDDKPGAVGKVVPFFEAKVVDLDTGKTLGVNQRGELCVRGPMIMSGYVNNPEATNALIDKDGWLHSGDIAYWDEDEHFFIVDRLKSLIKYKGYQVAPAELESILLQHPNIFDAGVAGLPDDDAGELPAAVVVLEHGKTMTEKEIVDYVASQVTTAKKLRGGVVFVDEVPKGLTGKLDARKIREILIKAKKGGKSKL
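System: cell-free luciferase reagent; medium: PBS as buffer for the ATP substrate; doses: test compounds dosed from 2 mM stocks in 100% DMSO; incubation: 10 min, room temperature; measured by: luminescence from luciferase reaction; read-out: luciferase activation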
APP 5'UTR act: APP 5'UTR luciferase reporter activation; SH-SY5Y APP 5'UTR luciferase reporter, luminescence; zero percent = DMSO vehicle wells; activation, % at 2 µM; hit rate 1% among 190,000; AID 1276;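 active = activation above a set limit, based on mean plus 3 SD of controls, cut at about 140% in these data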
STAT1 act: increases IFN-gamma driven STAT1 reporter signal. NIH 3T3 STAT1-luciferase reporter, luminescence; 100% = IFN-gamma alone, no compound. activation (% of control), % at 5.5 µM. hit rate 2.6% among 200,000. AID 932;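 active = activation above the screen-wide mean activation plus 3 SD, cut at about 130% in these data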;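 also: raw ratio to IFN-gamma control signal so 100% means no change and 0% no light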
FLuc inh counter: inhibits firefly luciferase, flagging false hits in luciferase inhibition screens | ATPLite firefly luciferase biochemical luminescence, 10 min | inhibition, % at 10 µM | hit rate 1.5% among 200,000 | AID 1006;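 active = inhibition above about 50% when tested at 10 µM, limit read from the data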
SDO1 yeast rescue: compounds rescuing growth of sdo1-depleted yeast, bone marrow failure model | S. cerevisiae sdo1-depleted JHY4D growth rescue, OD600 30 h; stronger effect = higher value; pdr5 snq2 efflux-pump mutant strain | z-score at 10 µM | hit rate 0.21% among 140,000 | AID 817;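 active = z-score above 3 at both the 24 hr and the 30 hr optical density reads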;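 also: z-score against mean and SD of all compound wells on the same plate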
NF-kB neuron act: compounds increasing NF-kB expression in human neuronal cells. NF-kB reporter expression; stronger effect = higher value. hit rate 1.6% among 190,000. fold change at 12.5 µM; in the data active = fold change above about 3.3
* marks the source's active call; other numbers are inactive results. This is a sample that favours compounds with a hit; in the whole collection about 4.3% have one here.

Screening O=C(Nc1cccc(NC(=O)c2cccnc2)c1)c1cccnc1 returned FLuc act counter 1, APP 5'UTR act -13, STAT1 act 94, FLuc inh counter -3, SDO1 yeast rescue 0.65 and NF-kB neuron act 0.45.
For CCN(CC)C(=S)SCC(=O)c1ccccc1 the results were FLuc act counter 0.9, APP 5'UTR act 51, STAT1 act 130*, FLuc inh counter 6, SDO1 yeast rescue -0.44 and NF-kB neuron act 1.2.
Screening COc1cc(/C=N/NC(=O)c2cc(-c3c(C)nn(-c4ccccc4)c3C)n[nH]2)ccc1O returned FLuc act counter 0.9, APP 5'UTR act -6, STAT1 act 209*, FLuc inh counter 13 and NF-kB neuron act 0.73.
Screening CC(C)(C)c1ccc(OCC(=O)Nc2ccc(-c3nc4cccnc4o3)cc2)cc1 returned FLuc act counter 1, APP 5'UTR act 12, STAT1 act 103, FLuc inh counter -3, SDO1 yeast rescue -0.99 and NF-kB neuron act 1.4.
For Cc1ccsc1C(=O)OCc1csc(-c2ccccc2)n1 the results were FLuc act counter 0.5, APP 5'UTR act 195*, STAT1 act 99, FLuc inh counter 48, SDO1 yeast rescue -1.2 and NF-kB neuron act 9.4*.
Screening CNC(=O)CSc1cn(CC(=O)N(C(C)C)C(C)C)c2ccccc12 returned FLuc act counter 1, APP 5'UTR act 5, STAT1 act 100, FLuc inh counter -4 and NF-kB neuron act 1.1.
CCCc1nnc(NC(=O)c2cccc(OC)c2)s1 was read as FLuc act counter 0.9, APP 5'UTR act 37, STAT1 act 134*, FLuc inh counter 6, SDO1 yeast rescue -0.62 and NF-kB neuron act 2.2.
Screening Cc1ccc(C=C2C(=O)c3ccccc3C2=O)o1 returned FLuc act counter 0.2, APP 5'UTR act 2, STAT1 act 106, FLuc inh counter 84*, SDO1 yeast rescue 0.4 and NF-kB neuron act 1.2.
Screening CC(=O)N1CCc2cc(N=NC3=C(O)CC(C)(C)CC3=O)ccc21 returned FLuc act counter 0.8, APP 5'UTR act 109, STAT1 act 132*, FLuc inh counter 17 and NF-kB neuron act 0.92.
For Cc1ccc(C(=O)Nc2ccc3c(c2)CCC3)cc1 the results were FLuc act counter 0.1, APP 5'UTR act 154*, STAT1 act 40, FLuc inh counter 90* and NF-kB neuron act 6.4*.
`COc1ccc(Cl)cc1C(=O)Nc1ccc2c(c1)OCO2` gave FLuc act counter 0.6, APP 5'UTR act 39, STAT1 act 135*, FLuc inh counter 38, SDO1 yeast rescue -0.79 and NF-kB neuron act 1.2.
Cc1nccc(-c2ccc3c(c2)OCO3)n1 was read as FLuc act counter 1, APP 5'UTR act 6, STAT1 act 99, FLuc inh counter 1 and NF-kB neuron act 1.1.
CCN(CC(=O)Nc1cc(C)c(Cl)cc1OC)CC(=O)NC1CCS(=O)(=O)C1 (stereo unspecified) was read as FLuc act counter 1, APP 5'UTR act 10, STAT1 act 98, FLuc inh counter 0 and NF-kB neuron act 1.1.
`CCOC(=O)C1=C(c2ccccc2)ON(C)C1c1ccccc1` (stereo unspecified) gave FLuc act counter 1.1, APP 5'UTR act -1, STAT1 act 101, FLuc inh counter -8, SDO1 yeast rescue -0.12 and NF-kB neuron act 1.1.
For C/C(CCc1ccco1)=N/NC(=O)CCC(=O)Nc1ccc(Br)cc1 the results were FLuc act counter 1, APP 5'UTR act 18, STAT1 act 100, FLuc inh counter -4, SDO1 yeast rescue 0.01 and NF-kB neuron act 0.97.
For O=C(NC(Cc1ccccc1)C(=O)O)/C(=C/c1ccco1)NC(=O)c1cccc(Br)c1 (stereo unspecified) the results were FLuc act counter 1.1, APP 5'UTR act -16, STAT1 act 102, FLuc inh counter -6, SDO1 yeast rescue 0.87 and NF-kB neuron act 1.2.
For Oc1c(C=Nc2cccnc2)sc2ccccc12 the results were FLuc act counter 0.3, APP 5'UTR act 17, STAT1 act 97, FLuc inh counter 70*, SDO1 yeast rescue 0.96 and NF-kB neuron act 0.96.
For Cc1ccccc1-c1coc2cc(O)ccc2c1=O the results were FLuc act counter 1.1, APP 5'UTR act 7, STAT1 act 102, FLuc inh counter -6, SDO1 yeast rescue 0.05 and NF-kB neuron act 1.6.
Screening O=c1oc2ccccc2cc1-c1nc2c(s1)CCc1ccccc1-2 returned FLuc act counter 1, STAT1 act 104, FLuc inh counter 1, SDO1 yeast rescue -0.98 and NF-kB neuron act 0.96.
Screening O=C1CCCN1c1cccc(Br)c1 returned FLuc act counter 1, APP 5'UTR act -2, STAT1 act 109, FLuc inh counter -5, SDO1 yeast rescue -0.25 and NF-kB neuron act 0.97.
COc1ccc(C(=O)Nc2cccc(C)c2)cc1 was read as FLuc act counter 0.2, APP 5'UTR act 142*, STAT1 act 138*, FLuc inh counter 77*, SDO1 yeast rescue -1.1 and NF-kB neuron act 6*.
Screening CCn1c(-c2ccccc2)csc1=Nc1ccc(S(=O)(=O)O)cc1 returned FLuc act counter 0.5, APP 5'UTR act 2, STAT1 act 99, FLuc inh counter 54*, SDO1 yeast rescue -1.6 and NF-kB neuron act 0.88.
For COC(=O)CN(c1ccc(OCc2ccccc2)cc1)S(C)(=O)=O the results were FLuc act counter 1.1, APP 5'UTR act -2, STAT1 act 95, FLuc inh counter -5 and NF-kB neuron act 0.99.
OCCCn1c(-c2ccccc2)csc1=Nc1ccccc1 was read as FLuc act counter 1, APP 5'UTR act 7, STAT1 act 96, FLuc inh counter -4 and NF-kB neuron act 1.1.
For Cc1ccc(CSc2nc3ccncc3n2CC(=O)Nc2cc(C)cc(C)c2)cc1 the results were FLuc act counter 0.5, APP 5'UTR act 49, STAT1 act 98, FLuc inh counter 50*, SDO1 yeast rescue -0.25 and NF-kB neuron act 1.3.
`COc1ccc(OCC(=O)Nc2cccc(-c3nc4ccccc4o3)c2)cc1` gave FLuc act counter 0.9, APP 5'UTR act 113, STAT1 act 148*, FLuc inh counter 15, SDO1 yeast rescue -0.59 and NF-kB neuron act 1.8.
`Cn1c(=S)[nH]c2[nH]c(=O)cnc2c1=O` gave FLuc act counter 1, APP 5'UTR act -1, STAT1 act 96, FLuc inh counter -1, SDO1 yeast rescue 0.83 and NF-kB neuron act 1.1.
Screening O=C(Nc1ccc(Nc2ccccc2)cc1)C1CC1 returned FLuc act counter 1, APP 5'UTR act 29, STAT1 act 107, FLuc inh counter 3, SDO1 yeast rescue 0.69 and NF-kB neuron act 1.5.
c1ccc(-c2nnc(-c3ccco3)o2)cc1 was read as FLuc act counter 0.8, APP 5'UTR act 67, STAT1 act 138*, FLuc inh counter 18, SDO1 yeast rescue 0.84 and NF-kB neuron act 1.7.
CCN(CC)C(=S)SCC(=O)c1ccc(F)cc1 was read as FLuc act counter 1, APP 5'UTR act 77, STAT1 act 133*, FLuc inh counter 2, SDO1 yeast rescue -1.2 and NF-kB neuron act 2.1.
